Calls of active or inactive are those of the source. No cut-off for these calls is given here.
Key:
[1] = target: T1, Histone acetyltransferase p300 (Homo sapiens, UniProt Q09472); assay: (§1) Inhibition of recombinant human GST-tagged p300 HAT domain (1195 to 1673 residues) expressed in Escherichia coli BL21 codon plus cells at 10 uM using Histone H3 peptide (1 to 21) and [3H]acetyl-CoA as substrate preincubated with enzyme for 10 mins followed by substrate addition and measured after 30 mins by scintillation counting method relative to control
[2] = target: T1, Histone acetyltransferase p300; assay: as §1, with “cells” for “cells at 10 uM”, “method” for “method relative to control”
Procedure, shortened: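 The compound (100 nM to 10 µM) was preincubated with p300-HAT (10 nM) for 10 min at 25 °C in 50 mM phosphate buffer pH 7.0 with 0.01% Brij-35. Incorporation of [3H]acetyl from Ac-CoA into histone H3 (1-21) peptide was captured on filter paper, washed with 50 mM NaHCO3 and counted by scintillation. IC50 came from a sigmoidal dose-response fit, mean of at least three experiments.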

[3] = Inhibition of p300 HAT domain (1287-1652 residues) (unknown origin) harboring regulatory auto-acetylation loop deletion mutant and M1652G mutant using H4-15 peptide as substrate preincubated with enzyme and substrate for 10 mins followed by addition of [12C]acetylCoA and [14C]acetylCoA for 10 mins by phosphor-imaging analysis; set-up: species or system Homo sapiens
[4] = target: Lysine-specific histone demethylase 1A (Homo sapiens) (UniProt O60341); assay: Inhibition of LSD1 (unknown origin) at 50 uM
[5] = target: T1, Histone acetyltransferase p300; assay: Inhibition of His6-tagged p300 HAT domain (unknown origin) assessed as disruption of p300 and Histone H4 (1-21) peptide interaction incubated for 1 hr by Alpha assay
Procedure, shortened: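 Varying compound concentrations were added in PBS with 0.5% BSA for 1 h. Signal was read with excitation at 680 nm and emission at 570 nm. A biotinylated His6 peptide served as an interference counter-control. IC50 came from a sigmoidal fit.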

[6] = system: MCF7; assay: Antiproliferative activity against human MCF7 cells assessed as reduction in cell viability incubated for 6 days by Celigo-insitu cell cytometer analysis; settings: MCF7, 144 h
[7] = system: MCF7; assay: Antiproliferative activity against human tamoxifen-resistant MCF7 cells assessed as reduction in cell viability incubated for 6 days by Celigo-insitu cell cytometer analysis; settings: MCF7, 144 h
[8] = system: PANC-1; assay: Antiproliferative activity against human PANC1 cells assessed as reduction in cell viability incubated for 5 days by MTT assay; settings: PANC-1, 120 h
[9] = Antiproliferative activity against human MDAPanc28 cells assessed as reduction in cell viability incubated for 5 days by MTT assay; settings: MDA-Panc-28, 120 h
[10] = system: Kasumi 1; assay: Antiproliferative activity against human Kasumi-1 cells assessed as reduction in cell viability incubated for 5 days by XTT assay; settings: Kasumi 1, 120 h
[11] = target: T2, CREB-binding protein/Histone acetyltransferase p300 (Homo sapiens) (UniProt Q09472+Q92793); assay: Inhibition of p300/CBP HAT domain in human Kasumi-1 cells assessed as reduction in H3K9 acetylation at 5 to 10 uM incubated for 12 hrs by Western blot analysis; type: cell-based
Procedure, shortened: (§2)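 Kasumi-1 cells (10^6 per well) were treated with compound at 0, 5 and 10 µM for 12 h. Total histones were extracted, and 2 µg was run on SDS-PAGE and blotted to PVDF. Blots were probed for H3K9Ac, H3K18Ac, H3K27Ac and total H3, then with an anti-rabbit IgG secondary.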

[12] = target: T2, CREB-binding protein/Histone acetyltransferase p300 (Homo sapiens); assay: Inhibition of p300/CBP HAT domain in human Kasumi-1 cells assessed as reduction in H3K18 acetylation at 5 to 10 uM incubated for 12 hrs by Western blot analysis; type: cell-based; procedure, shortened: as §2
[13] = target: T2, CREB-binding protein/Histone acetyltransferase p300 (Homo sapiens); assay: Inhibition of p300/CBP HAT domain in human Kasumi-1 cells assessed as reduction in H3K27 acetylation at 5 to 10 uM incubated for 12 hrs by Western blot analysis; type: cell-based; procedure, shortened: as §2
[14] = target: CREB-binding protein (Homo sapiens, UniProt Q92793); assay: as §1, with “CBP” for “p300”, “domain” for “domain (1195 to 1673 residues)”, “cells” for “cells at 10 uM”, “method” for “method relative to control”
Procedure, shortened: (§3)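 CBP, PCAF and Myst3 HAT proteins were prepared like GST-p300-HAT: expressed in E. coli BL21-CodonPlus, purified on glutathione resin, then by gel filtration. Inhibition was measured in the same radiometric filter assay with [3H]Ac-CoA and histone H3 (1-21) peptide, read by scintillation counting.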

[15] = target: Histone acetyltransferase KAT2B (Homo sapiens, UniProt Q92831); assay: Inhibition of recombinant human GST-tagged PCAF expressed in Escherichia coli BL21 codon plus cells using Histone H3 peptide (1 to 21) and [3H]acetyl-CoA as substrate preincubated with enzyme for 10 mins followed by substrate addition and measured after 30 mins by scintillation counting method; procedure, shortened: as §3
[16] = target: Histone acetyltransferase KAT6A (Homo sapiens, UniProt Q92794); assay: Inhibition of recombinant human GST-tagged Myst3 expressed in Escherichia coli BL21 codon plus cells using Histone H3 peptide (1 to 21) and [3H]acetyl-CoA as substrate preincubated with enzyme for 10 mins followed by substrate addition and measured after 30 mins by scintillation counting method; procedure, shortened: as §3

T2 sequence (Q09472 whole entry, looked up, the tested form may be a part): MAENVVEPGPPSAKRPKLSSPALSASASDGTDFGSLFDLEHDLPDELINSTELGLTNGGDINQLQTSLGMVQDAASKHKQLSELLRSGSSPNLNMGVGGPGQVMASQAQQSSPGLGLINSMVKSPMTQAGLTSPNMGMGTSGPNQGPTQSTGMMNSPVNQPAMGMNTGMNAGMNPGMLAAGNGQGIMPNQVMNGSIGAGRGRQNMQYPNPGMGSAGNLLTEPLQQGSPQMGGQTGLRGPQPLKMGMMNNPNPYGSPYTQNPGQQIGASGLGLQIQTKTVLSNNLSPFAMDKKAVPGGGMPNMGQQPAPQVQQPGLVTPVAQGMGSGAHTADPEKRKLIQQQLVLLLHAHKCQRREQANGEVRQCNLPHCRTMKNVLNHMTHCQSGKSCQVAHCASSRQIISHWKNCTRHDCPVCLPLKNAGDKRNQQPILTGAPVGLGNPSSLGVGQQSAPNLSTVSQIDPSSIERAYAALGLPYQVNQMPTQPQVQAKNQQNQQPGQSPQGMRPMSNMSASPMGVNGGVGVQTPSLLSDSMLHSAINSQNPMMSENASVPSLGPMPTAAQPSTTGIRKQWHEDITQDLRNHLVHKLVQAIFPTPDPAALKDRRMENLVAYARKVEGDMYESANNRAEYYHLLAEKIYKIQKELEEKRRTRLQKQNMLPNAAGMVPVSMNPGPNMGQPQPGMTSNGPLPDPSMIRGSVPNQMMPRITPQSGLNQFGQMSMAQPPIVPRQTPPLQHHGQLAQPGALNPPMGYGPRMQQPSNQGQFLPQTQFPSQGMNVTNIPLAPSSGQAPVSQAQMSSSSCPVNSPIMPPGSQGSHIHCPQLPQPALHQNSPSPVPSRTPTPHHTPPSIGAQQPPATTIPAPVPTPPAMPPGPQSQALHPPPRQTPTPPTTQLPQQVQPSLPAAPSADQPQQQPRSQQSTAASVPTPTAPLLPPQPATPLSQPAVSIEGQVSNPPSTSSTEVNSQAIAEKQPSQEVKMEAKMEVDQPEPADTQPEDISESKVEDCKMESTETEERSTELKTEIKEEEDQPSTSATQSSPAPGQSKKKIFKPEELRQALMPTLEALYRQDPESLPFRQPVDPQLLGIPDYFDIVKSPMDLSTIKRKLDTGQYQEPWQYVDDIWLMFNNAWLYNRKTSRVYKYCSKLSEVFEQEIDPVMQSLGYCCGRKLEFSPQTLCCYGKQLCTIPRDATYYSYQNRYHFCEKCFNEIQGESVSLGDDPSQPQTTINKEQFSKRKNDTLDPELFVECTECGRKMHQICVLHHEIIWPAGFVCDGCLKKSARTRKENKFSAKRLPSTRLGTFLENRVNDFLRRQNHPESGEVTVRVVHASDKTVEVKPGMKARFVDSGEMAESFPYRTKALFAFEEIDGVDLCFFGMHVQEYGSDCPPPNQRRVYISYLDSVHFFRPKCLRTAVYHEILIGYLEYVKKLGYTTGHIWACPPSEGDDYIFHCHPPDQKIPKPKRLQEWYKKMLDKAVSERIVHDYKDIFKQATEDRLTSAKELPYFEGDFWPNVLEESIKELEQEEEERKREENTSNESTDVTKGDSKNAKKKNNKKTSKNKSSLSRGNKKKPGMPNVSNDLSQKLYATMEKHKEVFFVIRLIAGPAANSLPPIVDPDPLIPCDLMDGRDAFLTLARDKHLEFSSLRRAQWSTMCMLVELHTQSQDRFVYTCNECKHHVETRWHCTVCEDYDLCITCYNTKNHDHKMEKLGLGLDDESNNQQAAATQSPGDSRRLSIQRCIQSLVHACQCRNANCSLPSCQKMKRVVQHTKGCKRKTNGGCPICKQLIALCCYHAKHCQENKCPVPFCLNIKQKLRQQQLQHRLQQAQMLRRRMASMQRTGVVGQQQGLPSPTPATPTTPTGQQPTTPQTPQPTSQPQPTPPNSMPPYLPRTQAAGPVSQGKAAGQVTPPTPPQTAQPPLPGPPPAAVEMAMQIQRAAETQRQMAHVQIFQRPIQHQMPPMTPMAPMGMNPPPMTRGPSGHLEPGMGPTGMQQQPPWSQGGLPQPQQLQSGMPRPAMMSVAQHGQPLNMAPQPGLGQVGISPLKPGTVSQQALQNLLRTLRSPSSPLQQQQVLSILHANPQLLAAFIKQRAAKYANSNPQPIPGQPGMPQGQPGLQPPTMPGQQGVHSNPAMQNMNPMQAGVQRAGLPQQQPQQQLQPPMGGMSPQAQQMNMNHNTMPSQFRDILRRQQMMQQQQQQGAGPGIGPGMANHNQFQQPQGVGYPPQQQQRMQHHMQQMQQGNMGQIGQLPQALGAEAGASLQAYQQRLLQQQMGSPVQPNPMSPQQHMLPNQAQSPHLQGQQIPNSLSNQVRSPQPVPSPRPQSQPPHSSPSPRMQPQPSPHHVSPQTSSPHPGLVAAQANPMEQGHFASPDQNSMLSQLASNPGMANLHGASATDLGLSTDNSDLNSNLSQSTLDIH
T2 sequence (Q92793 whole entry, looked up, the tested form may be a part): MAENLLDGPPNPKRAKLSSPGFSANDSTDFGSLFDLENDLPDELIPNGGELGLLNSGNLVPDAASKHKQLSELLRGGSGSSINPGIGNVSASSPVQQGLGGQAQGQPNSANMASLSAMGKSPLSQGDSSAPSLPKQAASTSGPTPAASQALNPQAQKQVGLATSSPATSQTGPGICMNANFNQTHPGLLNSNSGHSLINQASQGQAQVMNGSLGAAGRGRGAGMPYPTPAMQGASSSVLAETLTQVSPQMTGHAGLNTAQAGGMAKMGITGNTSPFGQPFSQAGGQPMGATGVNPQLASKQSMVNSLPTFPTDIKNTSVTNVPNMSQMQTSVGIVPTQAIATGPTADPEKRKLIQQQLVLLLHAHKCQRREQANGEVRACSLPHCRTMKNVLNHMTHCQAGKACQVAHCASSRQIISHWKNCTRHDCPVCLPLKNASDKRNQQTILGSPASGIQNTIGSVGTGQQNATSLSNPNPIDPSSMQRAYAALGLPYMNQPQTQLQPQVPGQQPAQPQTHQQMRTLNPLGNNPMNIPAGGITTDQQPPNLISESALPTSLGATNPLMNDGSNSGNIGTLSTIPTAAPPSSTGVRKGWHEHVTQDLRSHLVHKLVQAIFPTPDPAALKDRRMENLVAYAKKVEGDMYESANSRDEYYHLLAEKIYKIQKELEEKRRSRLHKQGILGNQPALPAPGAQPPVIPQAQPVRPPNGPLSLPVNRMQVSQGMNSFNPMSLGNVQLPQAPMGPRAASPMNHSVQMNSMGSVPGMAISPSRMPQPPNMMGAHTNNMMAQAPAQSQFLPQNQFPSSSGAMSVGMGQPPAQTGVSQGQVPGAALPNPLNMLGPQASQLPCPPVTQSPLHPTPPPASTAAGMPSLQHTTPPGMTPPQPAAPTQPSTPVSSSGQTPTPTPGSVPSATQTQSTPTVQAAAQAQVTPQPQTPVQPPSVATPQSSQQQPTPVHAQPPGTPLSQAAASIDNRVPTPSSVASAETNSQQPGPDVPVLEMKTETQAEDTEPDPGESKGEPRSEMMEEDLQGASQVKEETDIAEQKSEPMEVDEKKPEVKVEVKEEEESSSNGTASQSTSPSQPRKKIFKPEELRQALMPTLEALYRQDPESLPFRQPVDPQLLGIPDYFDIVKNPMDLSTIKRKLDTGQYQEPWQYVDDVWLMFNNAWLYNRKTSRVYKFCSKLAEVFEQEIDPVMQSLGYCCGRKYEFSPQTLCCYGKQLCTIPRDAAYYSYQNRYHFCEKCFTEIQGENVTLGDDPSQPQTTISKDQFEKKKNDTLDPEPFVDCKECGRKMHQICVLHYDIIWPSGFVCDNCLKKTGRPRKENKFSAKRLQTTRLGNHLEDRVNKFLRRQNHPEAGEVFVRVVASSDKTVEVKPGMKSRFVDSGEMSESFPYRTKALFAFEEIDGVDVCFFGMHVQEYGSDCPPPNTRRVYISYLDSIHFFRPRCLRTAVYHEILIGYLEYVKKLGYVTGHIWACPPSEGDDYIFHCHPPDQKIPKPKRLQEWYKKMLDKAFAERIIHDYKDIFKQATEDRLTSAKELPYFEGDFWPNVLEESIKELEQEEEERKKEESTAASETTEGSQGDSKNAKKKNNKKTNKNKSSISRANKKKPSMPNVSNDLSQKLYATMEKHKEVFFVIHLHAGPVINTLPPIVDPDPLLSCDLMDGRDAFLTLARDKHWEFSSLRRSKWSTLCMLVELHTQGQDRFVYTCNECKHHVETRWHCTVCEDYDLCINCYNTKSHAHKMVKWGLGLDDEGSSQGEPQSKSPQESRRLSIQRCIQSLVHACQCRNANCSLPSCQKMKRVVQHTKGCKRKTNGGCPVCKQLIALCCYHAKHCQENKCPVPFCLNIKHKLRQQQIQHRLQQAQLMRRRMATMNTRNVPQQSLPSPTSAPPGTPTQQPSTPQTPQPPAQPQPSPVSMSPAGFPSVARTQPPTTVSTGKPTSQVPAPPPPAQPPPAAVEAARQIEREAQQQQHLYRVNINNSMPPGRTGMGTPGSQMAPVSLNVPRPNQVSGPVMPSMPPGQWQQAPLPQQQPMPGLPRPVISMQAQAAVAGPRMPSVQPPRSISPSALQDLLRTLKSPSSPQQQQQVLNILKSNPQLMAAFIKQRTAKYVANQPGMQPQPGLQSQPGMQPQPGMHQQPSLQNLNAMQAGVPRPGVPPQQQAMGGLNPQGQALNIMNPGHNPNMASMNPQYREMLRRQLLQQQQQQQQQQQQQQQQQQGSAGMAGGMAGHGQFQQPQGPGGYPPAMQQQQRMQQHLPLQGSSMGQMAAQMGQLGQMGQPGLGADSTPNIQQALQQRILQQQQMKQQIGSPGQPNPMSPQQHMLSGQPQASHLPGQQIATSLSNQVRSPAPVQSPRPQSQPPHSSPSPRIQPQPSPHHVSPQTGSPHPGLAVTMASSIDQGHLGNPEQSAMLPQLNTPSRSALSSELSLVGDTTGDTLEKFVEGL
T1 sequence (Q09472 whole entry, the tested form may be a part): as the sequence (Q09472 whole entry, looked up, the tested form may be a part) above
CREB-binding protein, sequence (Q92793 whole entry, the tested form may be a part): as the sequence (Q92793 whole entry, looked up, the tested form may be a part) above

SMILES | inhibition [1] [%] | IC50 [2] [µM] | further results
OCc1ccc(-c2cc(CNCC3CCNCC3)sc2-c2ccc(CO)cc2)cc1 | 22 | > 10 | 
CC(C)(C)c1ccc(-c2cc(CNCC3CCNCC3)sc2-c2ccc(CN)cc2)cc1 |  | 2 | 
CC(C)(C)c1ccc(-c2csc(CNCC3CCNCC3)n2)cc1 | 10 |  | 
COc1ccc(-c2ccc(-c3cc(C(=O)NCC4CCNCC4)sc3-c3ccc(-c4ccc(OC)cc4)cc3)cc2)cc1 |  | 2.8 | 
CC(C)(C)c1ccc(-c2sc(C(=O)NCC3CCNCC3)cc2-c2ccc(-c3ccoc3)cc2)cc1 |  | 7.4 | 
CC(C)(C)c1ccc(-c2sc(C(=O)NCC3CCNCC3)cc2-c2ccc(CN)cc2)cc1 |  | 10 | 
c1cc(-c2ccc(-c3ncc(CNCC4CCNCC4)nc3-c3ccc(-c4ccoc4)cc3)cc2)co1 | 25 |  | 
CC(C)(C)c1ccc(-c2sc(C(=O)NCC3CCNCC3)cc2-c2ccc(CN3CCNCC3)cc2)cc1 | 12 | > 10 | 
CC(C)(C)c1ccc(-c2nc(C(=O)NCC3CCNCC3)sc2-c2ccc(C(C)(C)C)cc2)cc1 |  | 2.4 | 
CC(C)(C)c1ccc(-c2sc(CNCC3CCNCC3)cc2-c2ccc(-c3ccoc3)cc2)cc1 |  | 5.8 | 
CC(C)(C)c1ccc(-c2cc(CN3CCOCC3)sc2-c2ccc(C(C)(C)C)cc2)cc1 | 20 | > 10 | 
CC(C)(C)c1ccc(-c2sc(C(=O)NCC3CCNCC3)cc2-c2ccoc2)cc1 | 36 | > 10 | 
CC1=NN(c2ccc(C(=O)O)cc2)C(=O)/C1=C\c1ccc(-c2cc(C)c(C)cc2[N+](=O)[O-])o1 |  |  | IC50 [3]: 1.6 µM
c1cc(-c2ccc(-c3cc(CNCC4CCNCC4)sc3-c3ccc(CN4CCCCC4)cc3)cc2)co1 |  | 4.6 | 
CC(C)(C)c1ccc(-c2cc(C(=O)NCC3CCNCC3)sc2-c2ccc(C(C)(C)C)cc2)cc1 |  | 8.6 | inhibition [4]: inactive
c1cc(-c2cc(CNCC3CCNCC3)sc2-c2ccoc2)co1 | 23 | > 10 | 
CC(C)(C)c1ccc(-c2cc(CN3CCNCC3)sc2-c2ccc(C(C)(C)C)cc2)cc1 | 5 | > 10 | 
NCc1ccc(-c2cc(CNCC3CCNCC3)sc2-c2ccc(CN)cc2)cc1 | 0 | > 10 | inhibition [5]: inactive; EC50 [6]: > 30 µM; EC50 [7]: > 30 µM; EC50 [8]: > 30 µM; EC50 [9]: > 30 µM; EC50 [10]: > 30 µM; inhibition [11]: inactive; inhibition [12]: inactive; inhibition [13]: inactive

SMILES | inhibition [1] [%] | IC50 [2] [µM] | further results
COc1ccc(-c2cc(CNCC3CCNCC3)sc2-c2ccc(OC)c(OC)c2)cc1OC | 0 | > 10 | EC50 [6]: > 30 µM; EC50 [7]: > 30 µM; EC50 [8]: > 30 µM; EC50 [9]: > 30 µM; EC50 [10]: 18.7 µM
CC(C)(C)c1ccc(-c2cc(CNCCCN)sc2-c2ccc(C(C)(C)C)cc2)cc1 |  | 3 | 
c1ccc(-c2cccc(-c3cc(CNCC4CCNCC4)sc3-c3cccc(-c4ccccc4)c3)c2)cc1 | 18 | > 10 | 
CCCCc1ccc(-c2cc(CNCC3CCNCC3)sc2-c2ccc(CCCC)cc2)cc1 | 10 | > 10 | 
CC(C)(C)c1ccc(-c2cc(CNCCCCCCN)sc2-c2ccc(C(C)(C)C)cc2)cc1 |  | 1.4 | 
O=C(NCC1CCNCC1)c1cc(-c2ccc(CN3CCCCC3)cc2)c(-c2ccc(-c3ccoc3)cc2)s1 |  | 1.6 | 
c1cc(-c2ccc(-c3cc(CNCC4CCNCC4)sc3-c3ccc(-c4ccoc4)cc3)cc2)co1 |  | 1.7 | 
CC(C)(C)c1ccc(-c2cc(CNC3CCNCC3)sc2-c2ccc(C(C)(C)C)cc2)cc1 |  | 5 | 
CC(C)(C)c1ccc(-c2cc(CNCCC3CCNCC3)sc2-c2ccc(C(C)(C)C)cc2)cc1 |  | 2.2 | 
CC(C)(C)c1ccc(-c2cc(CNCC3CCNCC3)sc2-c2ccc(C(C)(C)C)cc2)cc1 |  |  | IC50 [14]: 1.2 µM; IC50 [15]: > 50 µM; IC50 [16]: > 50 µM; inhibition [4]: inactive; EC50 [6]: 2.8 µM; EC50 [7]: 3.4 µM; EC50 [8]: 1 µM; EC50 [9]: 2.8 µM; EC50 [10]: 2.6 µM
COc1ccc(-c2ccc(-c3cc(CNCC4CCNCC4)sc3-c3ccc(-c4ccc(OC)cc4)cc3)cc2)cc1 |  | 7.4 | 
CC(C)(C)c1ccc(-c2sc(CNCC3CCNCC3)c(Br)c2-c2ccc(C(C)(C)C)cc2)cc1 |  | 1.8 | 
CC(C)(C)c1ccc(-c2sc(C(=O)NCC3CCNCC3)cc2-c2cccnc2)cc1 | 31 | > 10 | 
CC(C)(C)c1ccc(-c2cc(COCC3CCNCC3)sc2-c2ccc(C(C)(C)C)cc2)cc1 | 0 | > 10 | 
CC(C)(C)c1ccc(-c2csc(C(=O)NCC3CCNCC3)n2)cc1 | 18 |  | 
CC(C)(C)c1ccc(-c2sc(CNCC3CCNCC3)cc2-c2ccc(CN)cc2)cc1 | 35 | > 10 | 
CC(C)(C)c1ccc(-c2nc(CNCC3CCNCC3)sc2-c2ccc(C(C)(C)C)cc2)cc1 |  | 8.6 | 
O=C(NCC1CCNCC1)c1cc(-c2ccc(-c3ccoc3)cc2)c(-c2ccc(-c3ccoc3)cc2)s1 |  | 1.6 | 

Source: ChEMBL document CHEMBL4342520, “Discovery, Structure-Activity Relationship, and Biological Activity of Histone-Competitive Inhibitors of Histone Acetyltransferases P300/CBP” (J Med Chem, 2020)
